Source: publication PMC3028369 (Diabetes, 2011)
In brackets after ≈: the same amount, converted by molar mass.

How the values were obtained:
[1] = tested on: C57BL/6J and adenosine receptor knockout mice; assay: NECA gavage before glucose tolerance test, fasting glucose and plasma IL-6; assay type: in vivo, mouse
How it was run: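 Male 8-week C57BL/6J mice and congenic adenosine receptor knockouts (N = 5) received an oral bolus of vehicle or NECA (0.3 mg/kg) 35 min before an ip GTT (1.25 g/kg). Blood glucose was read by glucometer and AUC calculated. Fasting glucose was taken 35 min after gavage. Plasma IL-6 was measured 4 h after dosing.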

mouse aortic ECs [2] = assay: IL-6 mRNA induction in mouse aortic ECs; assay type: cell-based
How it was run: (§1)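 Mouse aortic endothelial cells were exposed to the nonselective agonist NECA over a time course. IL-6 and KC were read out as mRNA by quantitative RT-PCR and as secreted protein.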

mouse aortic ECs [3] = assay: Cyclic AMP accumulation in mouse aortic ECs; assay type: cell-based; details: ECs from C57BL/6 mice
mouse aortic ECs [4] = assay: IL-6 and KC production in mouse aortic ECs; assay type: cell-based; details: for effect on IL-6 production in ECs (ELISA): 16 h, 10 nmol/L CPA, 100 nmol/L CGS21680, 10 nmol/L Cl-IBMECA
How it was run: as §1

Aqueous solubility = assay type: physicochemical
[5] = Oral bioavailability in rats; assay type: in vivo, rat
C57BL/6 mice = assay: High-fat diet-induced elevated fasting blood glucose; assay type: in vivo, mouse; details: 10 mg/kg/day in high-fat diet for 10 weeks, 4-h fast
How it was run: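 C57BL/6 mice ate a high-fat diet (55% of calories from fat) for 10 weeks, with or without test compound at 10 mg/kg/day. Blood glucose was measured after a 4-h fast, N = 5.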

KKA^Y mice = assay: Hyperinsulinemic-euglycemic clamp in diabetic KKA^Y mice; assay type: in vivo, mouse; details: 20 mg/kg oral gavage four times at 12-h intervals
How it was run: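 Insulin-resistant KKAY mice received test compound at 20 mg/kg by oral gavage four times at 12-h intervals. A jugular catheter was placed under anaesthesia 4–5 days earlier. Plasma [3H]glucose was sampled before, during and at the end. HGP was taken basally and under clamp. N = 7; two-tailed Student t test.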

CCNC(=O)[C@H]1O[C@@H](n2cnc3c(N)ncnc32)[C@H](O)[C@@H]1O [NECA, 5′-N-ethylcarboxamidoadensoine]
plasma IL-6 ([1]; C57BL/6J mice, 4 h after administration): increase in plasma IL-6
fasting glucose levels ([1]; C57BL/6 mice, 35 min after gavage): significantly increased
glucose disposal during GTT ([1]; wild-type fasted mice, oral gavage 0.3 mg/kg 35 min before GTT): substantial delay in glucose disposal
IL-6 mRNA in ECs (mouse aortic ECs [2]; 1 μmol/L, time course): transient increase
cyclic AMP in ECs (mouse aortic ECs [3]; agonist alone): rapid increase in cyclic AMP
IL-6 production (protein) in ECs (mouse aortic ECs [4]; 1 μmol/L, time course): more sustained stimulation
production of the murine IL-8 homolog KC in ECs (mouse aortic ECs [4]; 1 μmol/L, time course): stimulates the production
EC50 (mouse aortic ECs [4]; read-out: EC50 to stimulate IL-6 production in ECs, ECs from C57BL/6 mice, 24 h): 140 nM

CCNC(=O)[C@H]1O[C@@H](n2cnc3c(N)nc(NCCc4ccc(CCC(=O)O)cc4)nc32)[C@H](O)[C@@H]1O [CGS21680]
effect on IL-6 production in ECs (ELISA) (mouse aortic ECs [4]): without effect

OC[C@H]1O[C@@H](n2cnc3c(NC4CCCC4)ncnc32)[C@H](O)[C@@H]1O [CPA]
effect on IL-6 production in ECs (ELISA) (mouse aortic ECs [4]): without effect

CCCn1c(=O)n(C2CC2)c(=O)c2[nH]c(-c3ccc(N(CC)C(=O)c4cccnc4)nc3)nc21 [ATL-801]
aqueous solubility (Aqueous solubility): 30 µg/mL (≈ 65.3 µM)
oral bioavailability [5]: 73%
diet-induced elevated fasting blood glucose (C57BL/6 mice): significantly reduced
basal HGP rate (KKA^Y mice): markedly reduced
clamp HGP rate (insulin-stimulated state) (KKA^Y mice): markedly reduced
increase in hepatic insulin action (insulin-mediated percent suppression of basal HGP) (KKA^Y mice): 30%

CNC(=O)[C@H]1O[C@@H](n2cnc3c(NCc4cccc(I)c4)nc(Cl)nc32)[C@H](O)[C@@H]1O [Cl-IB-MECA]
effect on IL-6 production in ECs (ELISA) (mouse aortic ECs [4]): without effect

Nc1nc2c(cnn2CCc2ccc(S(=O)(=O)F)cc2)c2nc(-c3ccco3)nn12 [FSPTP]
effect on NECA-induced increase in cyclic AMP (mouse aortic ECs [3]; 1 μmol/L ATL-692, 100 nmol/L FSPTP): not affected

CCCCCCOC(=O)[C@]1(O)C[C@@H]2O[C@@]1(C)n1c3ccccc3c3c4c(c5c6ccccc6n2c5c31)C(=O)NC4 [KT5720]
inhibition of IL-6 mRNA induction by NECA (mouse aortic ECs [2]; ECs, inhibitor at 1 μmol/L): significantly inhibited
